From ChEMBL document CHEMBL2424527, “Doxorubicin-antioxidant co-drugs” (Bioorg Med Chem Lett, 2013) come the findings set out here.

Molecules are shown by their SMILES. Activity calls are given as the source filed them. The calls are words filed in the database; no cut-off is given here.

Usually Vmax stands for the top rate of the reaction or transport when substrate is in excess.

The test system of series [1] is MCF7. Briefly: Cellular uptake in human MCF7 cells at 5 umol/L after 24 hrs by spectrofluorimetry. The series is classed as ADME, cell-based. The note with it: mcf7, 24 h, 5 µM. The gist of the method: (§1)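 Cells exposed 24 h to 5 μmol/L drug. Doxorubicin in whole-cell lysates read fluorimetrically at ex 475/em 553 nm, cell-free blank subtracted. Converted to nmol/mg cell protein via calibration curve. Duplicate measurements; means ± SD, n = 3.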

The species entered for the next series is Homo sapiens. In words: Inhibition of human topoisomerase 2 using supercoiled pHOT1 as substrate at 1 to 50 umol/L by agarose gel electrophoresis. The gist of the method: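 Purified human topoisomerase II incubated with supercoiled pHOT1 plasmid and drug at 1, 5, 25, 50 μmol/L, using a commercial topoisomerase II drug screening kit. Etoposide at 5, 50, 100 μmol/L served as positive control.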

A short description of series [2]: Cellular uptake in human MDA-MB-231 cell nucleus at 5 umol/L after 24 hrs by fluorimetric analysis. It is filed as ADME, cell-based. As to conditions: mda-mb-231, 24 h, 5 µM. The gist of the method:
(§2)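 Cells incubated 24 h with 5 μmol/L drug. Doxorubicin measured fluorimetrically in nuclear or mitochondrial extracts, in duplicate. Means ± SD, n = 3.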

The test system of series [3] is MDA-MB-231. In words: Antioxidant activity in human MDA-MB-231 cells assessed as intramitochondrial ROS level at 5 umol/L after 24 hrs by DCFDA-AM staining-based spectrofluorimetry. The series is classed as functional, cell-based. The gist of the method: (§3)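 Mitochondria freshly isolated from cells grown 24 h with 5 μmol/L compound. DCFDA-AM loading and fluorescence read (ex 490/em 530 nm) as for whole cells, blank subtracted. Values expressed as nmol/mg mitochondrial protein. Measured in duplicate; means ± SD.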

Series [4] is described as follows: Cellular uptake in rat H9c2 cell nucleus at 5 umol/L after 24 hrs by fluorimetric analysis. The series is classed as ADME, cell-based. As to conditions: h9c2, 24 h, 5 µM. The gist of the method: as §2
A short description of series [5]: Cellular uptake in human MCF7 cell mitochondria at 5 umol/L after 24 hrs by fluorimetric analysis. As to conditions: mcf7, 24 h, 5 µM. It is filed as ADME. The gist of the method:
as §2

The test system of series [6] is H9c2. In words: Antioxidant activity in rat H9c2 cells assessed as intracellular malonyldialdehyde level at 5 umol/L after 24 hrs by spectrofluorimetry. It is filed as functional, cell-based.
Series [7] relates to MCF7. In words: Drug efflux in human MCF7 cells at 1 to 100 umol/L incubated for 20 mins prior to compound wash out measured after 10 mins by spectrofluorimetry. The note with it: mcf7, 20 min. The series is classed as ADME, cell-based. In a few lines: (§4)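 Doxorubicin in whole-cell lysates measured fluorimetrically at ex 475/em 553 nm, blank subtracted, converted to nmol/mg cell protein by calibration curve. Kinetic values fitted to Michaelis-Menten equation to obtain Vmax and Km.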

Series [8] concerns MCF7. In words: Antioxidant activity in human MCF7 cells assessed as intracellular malonyldialdehyde level at 5 umol/L after 24 hrs by spectrofluorimetry. The series is classed as functional, cell-based.
The nature of series [9]: Cellular uptake in rat H9c2 cell mitochondria at 5 umol/L after 24 hrs by fluorimetric analysis. It is filed as ADME. The note with it: h9c2, 24 h, 5 µM. The gist of the method: as §2
Series [10] relates to MCF7. In words: Cytotoxicity against human MCF7 cells assessed as LDH release at 5 umol/L after 24 hrs. The series is classed as functional, cell-based. The gist of the method:
(§5)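 Cells exposed 24 h to 5 μmol/L compound. Medium centrifuged 12,000 × g, 15 min; cells sonicated in 82.3 mmol/L triethanolamine phosphate-HCl pH 7.6. LDH read at 340 nm over 6 min in medium and lysate, in duplicate. Extracellular activity given as % of total; means ± SD, n = 4.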

Series [11] relates to H9c2. In words: Antioxidant activity in rat H9c2 cells assessed as intramitochondrial ROS level at 5 umol/L after 24 hrs by DCFDA-AM staining-based spectrofluorimetry. It is filed as functional, cell-based. In a few lines: as §3
Series [12] in a line: Cellular uptake in human MCF7 cell nucleus at 5 umol/L after 24 hrs by fluorimetric analysis. The series is classed as ADME, cell-based. The note with it: mcf7, 24 h, 5 µM. In a few lines: as §2
For series [13], the system named is MDA-MB-231. Briefly: Cytotoxicity against human MDA-MB-231 cells assessed as LDH release at 5 umol/L after 24 hrs. The series is classed as functional, cell-based. In a few lines: as §5
For series [14], the system named is MDA-MB-231. Briefly: Cellular uptake in human MDA-MB-231 cells at 5 umol/L after 24 hrs by spectrofluorimetry. The series is classed as ADME, cell-based. The note with it: mda-mb-231, 24 h, 5 µM. In a few lines:
as §1

Series [15] has as its system H9c2. In words: Antioxidant activity in rat H9c2 cells assessed as intracellular ROS level at 5 umol/L after 24 hrs by DCFDA-AM staining-based spectrofluorimetry. The series is classed as functional, cell-based. In a few lines: (§6)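 Cells rinsed in PBS, loaded with 10 μmol/L DCFDA-AM for 10 min at 37°C, washed, resuspended in PBS. DCFH fluorescence read at ex 490/em 530 nm, cell-free blank subtracted, converted to nmol/mg cell protein by titration curve. Means ± SD; ANOVA with Tukey's test.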

Series [16] relates to H9c2. Briefly: Cellular uptake in rat H9c2 cells at 5 umol/L after 24 hrs by spectrofluorimetry. The series is classed as ADME, cell-based. The note with it: h9c2, 24 h, 5 µM. The gist of the method:
as §1

Series [17] can be described thus: Cellular uptake in human MDA-MB-231 cell mitochondria at 5 umol/L after 24 hrs by fluorimetric analysis. It is filed as ADME. The note with it: mda-mb-231, 24 h, 5 µM. In a few lines:
as §2

Series [18] concerns MDA-MB-231. Briefly: Drug efflux in human MDA-MB-231 cells at 1 to 100 umol/L incubated for 20 mins prior to compound wash out measured after 10 mins by spectrofluorimetry. As to conditions: mda-mb-231, 20 min. The series is classed as ADME, cell-based. In a few lines: as §4
The subject of series [19] is H9c2. Briefly: Drug efflux in rat H9c2 cells at 1 to 100 umol/L incubated for 20 mins prior to compound wash out measured after 10 mins by spectrofluorimetry. The note with it: h9c2, 20 min. The series is classed as ADME, cell-based. In a few lines: as §4
Series [20] relates to MDA-MB-231. In words: Antioxidant activity in human MDA-MB-231 cells assessed as intracellular malonyldialdehyde level at 5 umol/L after 24 hrs by spectrofluorimetry. The series is classed as functional, cell-based.
Series [21] deals with MDA-MB-231. In words: Antioxidant activity in human MDA-MB-231 cells assessed as intracellular ROS level at 5 umol/L after 24 hrs by DCFDA-AM staining-based spectrofluorimetry. The series is classed as functional, cell-based. The gist of the method:
as §6

Series [22] concerns MCF7. In words: Antioxidant activity in human MCF7 cells assessed as intracellular ROS level at 5 umol/L after 24 hrs by DCFDA-AM staining-based spectrofluorimetry. It is filed as functional, cell-based. In a few lines: as §6
The test system of series [23] is MCF7. In words: Antioxidant activity in human MCF7 cells assessed as intramitochondrial ROS level at 5 umol/L after 24 hrs by DCFDA-AM staining-based spectrofluorimetry. The series is classed as functional, cell-based. In a few lines:
as §3

Series [24] deals with H9c2. Briefly: Cytotoxicity against rat H9c2 cells assessed as LDH release at 5 umol/L after 24 hrs. The series is classed as cell-based. As to conditions: h9c2, 24 h, 5 µM. In a few lines:
as §5
On the technique in general: LDH leaks from cells whose membrane has failed.

As for `COc1cc(/C=C/C(=O)OCC(=O)[C@]2(O)Cc3c(O)c4c(c(O)c3[C@@H](O[C@H]3C[C@H](N)[C@H](O)[C@H](C)O3)C2)C(=O)c2c(OC)cccc2C4=O)ccc1O.Cl`, the Drug uptake entry (in the series on MCF7 [1]; in series [2]; in series [4]; in series [5]; in [9]; in series [12]) was “Active” throughout. Also, the figures for the Drug uptake result (with MDA-MB-231 [14]; with H9c2 [16]; in [17]) were “Active”, “Not Active” and “Active”, respectively. Also, the inhibition entry in the series filed under Homo sapiens is “Active”. The outcome in the series with MDA-MB-231 [3], in the series on MDA-MB-231 [20] and in the series on MDA-MB-231 [21] was inactive. Further, the outcome in the series on H9c2 [6], in the series with MCF7 [8], with MCF7 [10], in the series on H9c2 [11], with MDA-MB-231 [13] and in the series with H9c2 [15] was Active. Besides, the outcome in the series on MCF7 [22] and with MCF7 [23] was Active. Further, the Km is 1.83 nmol/mg in the series on MCF7 [7], 1.25 nmol/mg with MDA-MB-231 [18] and 2.01 nmol/mg with H9c2 [19]. Further, the Vmax with MCF7 [7] is listed as 11.1 nmol/min/mg; with MDA-MB-231 [18], 16.53 nmol/min/mg; with H9c2 [19], 11.7 nmol/min/mg. In addition, the Activity result in the series with H9c2 [24] is listed as “Toxic”.

Take `COc1cccc2c1C(=O)c1c(O)c3c(c(O)c1C2=O)C[C@@](O)(C(=O)COC(=O)/C=C/c1ccc(O)c(O)c1)C[C@@H]3O[C@H]1C[C@H](N)[C@H](O)[C@H](C)O1.Cl`: the Drug uptake result in the series with MCF7 [1], in the series on MDA-MB-231 [14] and in the series with H9c2 [16] was “Active” each time. Moreover, in the series on MCF7 [10], the result was Active. For the same compound, in the series on MDA-MB-231 [13], the result was inactive. Besides, in the series with H9c2 [24], the Activity entry was “Toxic”.

As to `COc1cccc2c1C(=O)c1c(O)c3c(c(O)c1C2=O)C[C@@](O)(C(=O)CO)C[C@@H]3O[C@H]1C[C@H](N)[C@H](O)[C@H](C)O1` [DOXORUBICIN], the Drug uptake result in the series on MCF7 [1] is “Active”; in series [2], “Active”; in series [12], “Active”; in the series with MDA-MB-231 [14], “Active”; in the series with H9c2 [16] it was “Not Active”. In addition, in the series filed under Homo sapiens, the inhibition result is “Active”. The outcome with MDA-MB-231 [3], in the series on MDA-MB-231 [20] and in the series with MDA-MB-231 [21] was inactive. For the same compound, the result in the series on H9c2 [6], in the series with MCF7 [8], in the series on MCF7 [10], in the series with H9c2 [11], with MDA-MB-231 [13] and in the series with H9c2 [15] was Active. In addition, the outcome in the series with MCF7 [22] and with MCF7 [23] was Active. Further, the Km worked out at 1.88 nmol/mg with MCF7 [7], 1.35 nmol/mg in the series with MDA-MB-231 [18] and 1.96 nmol/mg in the series on H9c2 [19]. In addition, the Vmax with MCF7 [7] was 18.9 nmol/min/mg; with MDA-MB-231 [18], 33.11 nmol/min/mg; in the series with H9c2 [19], 11.89 nmol/min/mg. Besides, the Activity entry with H9c2 [24] is recorded as “Toxic”.
